# Active and inactive are the calls of the source. The rule behind the calls is not given here.
# Key:
# [1] = target: T1, Zinc finger protein GLI1 (Homo sapiens) (UniProt P08151); test: Inhibition of exogenously transfected human Gli1-mediated transcriptional activity in mouse C3H10T1/2 cells at 20 uM after 24 hrs by luciferase reporter gene assay; type: cell-based; conditions: C3H 10T1/2
# T1 sequence (whole entry): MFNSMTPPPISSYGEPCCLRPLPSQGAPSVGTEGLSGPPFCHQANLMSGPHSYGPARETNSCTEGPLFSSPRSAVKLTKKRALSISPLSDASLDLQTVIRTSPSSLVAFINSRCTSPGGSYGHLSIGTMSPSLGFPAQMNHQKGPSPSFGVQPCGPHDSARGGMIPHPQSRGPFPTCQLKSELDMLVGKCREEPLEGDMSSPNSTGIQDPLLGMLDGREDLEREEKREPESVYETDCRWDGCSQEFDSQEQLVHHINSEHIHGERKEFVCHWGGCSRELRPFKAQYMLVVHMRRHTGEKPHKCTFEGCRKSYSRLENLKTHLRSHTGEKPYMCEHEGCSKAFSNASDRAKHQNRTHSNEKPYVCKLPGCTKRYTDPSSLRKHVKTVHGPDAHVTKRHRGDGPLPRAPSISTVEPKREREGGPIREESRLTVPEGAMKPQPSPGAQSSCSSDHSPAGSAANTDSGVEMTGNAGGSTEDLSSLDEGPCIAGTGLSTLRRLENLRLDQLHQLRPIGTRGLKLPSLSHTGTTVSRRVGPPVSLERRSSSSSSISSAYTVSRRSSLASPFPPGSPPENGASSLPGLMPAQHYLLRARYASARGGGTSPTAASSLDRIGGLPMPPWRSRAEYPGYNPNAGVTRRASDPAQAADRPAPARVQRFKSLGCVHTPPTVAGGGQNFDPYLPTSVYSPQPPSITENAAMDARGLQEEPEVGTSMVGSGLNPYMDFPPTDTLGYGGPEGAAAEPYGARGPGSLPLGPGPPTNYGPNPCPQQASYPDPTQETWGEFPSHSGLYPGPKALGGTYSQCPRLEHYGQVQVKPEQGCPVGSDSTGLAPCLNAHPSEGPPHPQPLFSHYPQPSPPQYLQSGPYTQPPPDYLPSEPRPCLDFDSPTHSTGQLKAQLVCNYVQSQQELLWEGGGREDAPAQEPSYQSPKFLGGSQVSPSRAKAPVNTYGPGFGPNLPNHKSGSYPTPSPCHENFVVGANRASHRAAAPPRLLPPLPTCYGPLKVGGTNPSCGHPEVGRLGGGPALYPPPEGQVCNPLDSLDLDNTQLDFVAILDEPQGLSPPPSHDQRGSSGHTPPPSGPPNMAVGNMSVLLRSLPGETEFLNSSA
# In short: (§1)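 They were replated 18 h later, given compound or DMSO 6 h after plating, and exposed for 24 h at 37 °C, 5% CO2. Lysate was read by dual luciferase as firefly/Renilla, triplicate, DMSO = 0%. IC50 came from curve fitting.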
# [2] = target: T1, Zinc finger protein GLI1 (Homo sapiens); test: Inhibition of exogenously transfected human Gli1-mediated transcriptional activity in mouse C3H10T1/2 cells at 40 uM after 24 hrs by luciferase reporter gene assay; type: cell-based; conditions: C3H 10T1/2; in short: as §1
# SJRH30 = test: Cytotoxicity against human Rh30 cells at 40 uM/well after 68 hrs by alamar blue assay; type: functional, cell-based
# In short: (§2)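 Cells plated in appropriate medium 24 h before compound. A 10 mM DMSO stock was diluted in EMEM to 160 µM (4×) and added in triplicate to a final 40 µM. Incubated 68 h at 37 °C, then Alamar Blue for 4 h at 37 °C. Fluorescence read at ex 510/em 590 nm. Viability taken relative to DMSO control wells.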
# MDA-MB-231 = test: Cytotoxicity against human MDA-MB-231 cells at 40 uM/well after 68 hrs by alamar blue assay; type: functional, cell-based; in short: as §2
# Daoy = test: Cytotoxicity against human DaOY cells at 40 uM/well after 68 hrs by alamar blue assay; type: functional, cell-based; in short: as §2
# DU-145 = test: Cytotoxicity against human DU145 cells at 40 uM/well after 68 hrs by alamar blue assay; type: functional, cell-based; in short: as §2
# Raji = test: Cytotoxicity against human Raji cells at 40 uM/well after 68 hrs by alamar blue assay; type: functional, cell-based; in short: as §2
# HepG2 = test: Cytotoxicity against human HepG2 cells at 40 uM/well after 68 hrs by alamar blue assay; type: functional, cell-based; in short: as §2
# LN-229 = test: Cytotoxicity against human LN229 cells at 40 uM/well after 68 hrs by alamar blue assay; type: functional, cell-based; in short: as §2
# BJ = test: Cytotoxicity against human TERT-immortalized human BJ cells at 40 uM/well after 68 hrs by alamar blue assay; type: cell-based; in short: as §2
# [3] = Cytotoxicity against mouse C3H10T1/2 cells; type: cell-based; conditions: c3h 10t1/2
# Zinc finger protein GLI2 = Zinc finger protein GLI2 (Homo sapiens, UniProt P10070); test: Inhibition of exogenously transfected human Gli2 delta-N-mediated transcriptional activity in mouse C3H10T1/2 cells after 24 hrs by luciferase reporter gene assay; type: cell-based; conditions: c3h 10t1/2
# In short: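 C3H10T1/2 reporter assay run as for hGli1, but with an amino-terminal repressor-domain-deleted hGli2 (ΔNhGli2) in place of hGli1, plus GliLuc-BS and pRL-TK via Fugene6. Compound or DMSO was given for 24 h at 37 °C. Read-out was dual luciferase firefly/Renilla in triplicate, with dose-response curve fitting.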
# [4] = Stability in mouse C3H10T1/2 cells assessed as compound degradation at 40 uM after 24 hrs by LCMS analysis; type: ADME, cell-based; conditions: c3h 10t1/2, 24 h
# Chain of Zinc finger protein GLI2 (P10070 whole entry, looked up): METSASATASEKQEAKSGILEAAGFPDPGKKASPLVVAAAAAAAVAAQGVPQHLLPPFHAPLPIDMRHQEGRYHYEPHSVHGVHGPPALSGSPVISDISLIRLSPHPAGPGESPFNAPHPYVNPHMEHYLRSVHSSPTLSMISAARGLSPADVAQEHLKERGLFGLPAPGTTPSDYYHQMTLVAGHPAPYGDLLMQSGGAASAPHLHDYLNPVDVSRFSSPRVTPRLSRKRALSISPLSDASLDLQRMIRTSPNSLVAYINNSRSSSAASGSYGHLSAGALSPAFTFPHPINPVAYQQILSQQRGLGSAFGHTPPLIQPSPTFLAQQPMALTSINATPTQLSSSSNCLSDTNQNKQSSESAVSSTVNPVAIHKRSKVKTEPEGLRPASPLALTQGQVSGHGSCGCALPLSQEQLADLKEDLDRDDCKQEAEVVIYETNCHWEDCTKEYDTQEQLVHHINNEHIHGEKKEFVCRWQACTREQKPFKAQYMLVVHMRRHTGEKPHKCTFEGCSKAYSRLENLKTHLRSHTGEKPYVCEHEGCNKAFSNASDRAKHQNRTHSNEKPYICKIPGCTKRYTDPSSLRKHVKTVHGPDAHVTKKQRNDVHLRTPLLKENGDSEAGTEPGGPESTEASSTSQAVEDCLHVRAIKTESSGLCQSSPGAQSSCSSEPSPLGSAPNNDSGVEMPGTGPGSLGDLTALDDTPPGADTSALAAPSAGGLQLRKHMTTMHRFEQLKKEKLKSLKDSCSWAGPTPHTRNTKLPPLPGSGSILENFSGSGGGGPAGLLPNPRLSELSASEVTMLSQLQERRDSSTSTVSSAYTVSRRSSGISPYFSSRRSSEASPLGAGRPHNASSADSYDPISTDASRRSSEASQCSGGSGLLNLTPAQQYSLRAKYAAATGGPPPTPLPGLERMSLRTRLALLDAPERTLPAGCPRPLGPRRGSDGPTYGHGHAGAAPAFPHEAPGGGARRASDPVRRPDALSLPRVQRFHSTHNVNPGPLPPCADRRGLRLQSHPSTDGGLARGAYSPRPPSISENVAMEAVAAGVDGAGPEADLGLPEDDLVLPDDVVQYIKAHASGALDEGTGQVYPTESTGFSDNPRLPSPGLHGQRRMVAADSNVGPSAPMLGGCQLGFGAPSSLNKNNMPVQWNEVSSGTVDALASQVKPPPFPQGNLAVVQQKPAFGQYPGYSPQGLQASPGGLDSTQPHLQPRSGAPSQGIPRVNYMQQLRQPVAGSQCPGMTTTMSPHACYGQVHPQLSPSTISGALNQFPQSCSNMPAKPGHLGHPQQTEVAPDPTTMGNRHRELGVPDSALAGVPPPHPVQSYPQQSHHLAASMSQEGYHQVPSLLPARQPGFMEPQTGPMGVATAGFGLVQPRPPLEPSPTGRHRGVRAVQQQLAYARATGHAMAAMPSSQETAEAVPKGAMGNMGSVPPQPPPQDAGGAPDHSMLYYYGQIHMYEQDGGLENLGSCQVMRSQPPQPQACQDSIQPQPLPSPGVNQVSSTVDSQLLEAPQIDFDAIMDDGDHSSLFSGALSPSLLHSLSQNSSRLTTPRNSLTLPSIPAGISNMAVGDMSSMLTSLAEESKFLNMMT
Compound,inhibition [1],inhibition [2],Activity (SJRH30),Activity (MDA-MB-231),Activity (Daoy),Activity (DU-145),Activity (Raji),Activity (HepG2),Activity (LN-229),Activity (BJ),Activity [3],IC50 (Zinc finger protein GLI2) [µM],Stability [4]
COc1ccc(C(=O)NC[C@@H](C)c2cccc(C(=O)c3ccccc3)c2)cc1,Active,Active,Active,Active,Active,Active,Active,inactive,inactive,Non-toxic,–,–,–
COc1ccc2cc([C@H](C)C(=O)NCCc3ccc(O)cc3)ccc2c1,Active,Active,Active,Active,Active,Active,Active,inactive,inactive,Non-toxic,–,–,–
COc1ccccc1CCNC(=O)[C@@H](C)c1cccc(C(=O)c2ccccc2)c1,Active,Active,Active,Active,Active,Active,Active,inactive,inactive,Non-toxic,–,–,–
C[C@H](CNC(=O)NCCc1ccc(O)cc1)c1cccc(C(=O)c2ccccc2)c1,Active,Active,Active,Active,Active,Active,Active,inactive,inactive,Toxic,–,–,–
C[C@H](CNC(=O)CCc1ccc(O)cc1)c1cccc(C(=O)c2ccccc2)c1,Active,Active,Active,Active,Active,Active,Active,inactive,inactive,Non-toxic,–,–,–
COCCN(CCc1ccc(O)cc1)C(=O)[C@@H](C)c1cccc(C(=O)c2ccccc2)c1,Active,Active,Active,Active,Active,Active,Active,inactive,inactive,Non-toxic,–,–,–
C[C@H](C(=O)NCCc1ccccc1)c1cccc(C(=O)c2ccccc2)c1,Active,Active,Active,Active,Active,Active,Active,inactive,inactive,Non-toxic,–,–,–
C[C@H](CNC(=O)Nc1ccc(O)cc1)c1cccc(C(=O)c2ccccc2)c1,Active,Active,Active,Active,Active,Active,Active,inactive,inactive,Toxic,–,–,–
C[C@H](C(=O)NCCc1ccc(Cl)cc1)c1cccc(C(=O)c2ccccc2)c1,Active,Active,Active,Active,Active,Active,Active,inactive,inactive,Non-toxic,–,–,–
O=C(Cc1c[nH]c2ccc(OCc3ccccc3)cc12)NCCc1ccc(O)cc1,Active,Active,Active,Active,Active,Active,Active,inactive,inactive,Non-toxic,Toxic,–,–
COc1cccc(CCNC(=O)[C@@H](C)c2cccc(C(=O)c3ccccc3)c2)c1,Active,Active,Active,Active,Active,Active,Active,inactive,inactive,Non-toxic,–,–,–
C[C@H](C(=O)N(CCc1ccc(O)cc1)CCc1ccc(O)cc1)c1cccc(C(=O)c2ccccc2)c1,Active,Active,Active,Active,Active,Active,Active,inactive,inactive,Non-toxic,–,20.5,Stable
